In brackets after ≈: the same amount, converted by molar mass.
How the values were obtained:
[1] = system: Vero; assay: Cytotoxicity against african green monkey Vero cells after 72 hrs; format: cell-based; settings: Chlorocebus sabaeus
Method in brief: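 VERO (CCL-81) monolayers exposed 72 h to 3-fold serial dilutions of compound. Viability read by tetrazolium dye reduction, product absorbance at 490 nm. Untreated cells set 0% inhibition, SDS-lysed cells 100% inhibition.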

[2] = system: Mycobacterium tuberculosis; assay: Antimicrobial activity against Mycobacterium tuberculosis after 8 days in aerobic condition by alamar blue assay; format: functional; settings: 192 h
Method in brief: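 Replicating M. tb was tested in an 8-day microplate assay. Alamar blue was added on day 7 to measure growth. The MIC was taken as the lowest drug concentration giving >90% inhibition.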

[3] = system: Mycobacterium tuberculosis; assay: Antimicrobial activity against Mycobacterium tuberculosis assessed as growth inhibition at 100 uM after 8 days under aerobic condition by alamar blue assay; format: functional; settings: 192 h
[4] = system: Mycobacterium tuberculosis; assay: Antimicrobial activity against Mycobacterium tuberculosis after 11 days under anaerobic condition by luminescence-based low oxygen recovery assay; format: functional; settings: 264 h
[5] = system: Mycobacterium tuberculosis; assay: Antimicrobial activity against Mycobacterium tuberculosis assessed as growth inhibition at 100 uM after 11 days under anaerobic condition by luminescence-based low oxygen recovery assay; format: functional; settings: 264 h

Row | SMILES | IC50 [1] [µM] | MIC [2] [µM] | inhibition at 100 µM [3] [%] | MIC [4] [µM] | inhibition at 100 µM [5] [%]
1 | O=[N+]([O-])c1cn2c(n1)OCC(OCc1ccc(OC(F)(F)F)cc1)C2 (stereo unspecified) | > 128 |  |  |  | 
2 | O=[N+]([O-])c1nc2n(n1)C[C@H](OCc1ccc(OCc3ccccc3)cc1)CO2 |  | > 128 | 18 |  | 
3 | O=[N+]([O-])c1nc2n(n1)C[C@H](OCc1ccc(OC(F)(F)F)cc1)CO2 | > 128 | > 128 | 81 |  | 
4 | O=[N+]([O-])c1cn2c(n1)S(=O)(=O)CC(OCc1ccc(OCc3ccccc3)cc1)C2 (stereo unspecified) | > 128 | > 128 | 61 | > 128 | 79
5 | O=[N+]([O-])c1cn2c(n1)[S+]([O-])CC(OCc1ccc(OC(F)(F)F)cc1)C2 (stereo unspecified) | > 128 | > 128 | 87 | 92 (≈ 36 µg/mL) | 
6 | CN1CC(OCc2ccc(OC(F)(F)F)cc2)Cn2nc([N+](=O)[O-])cc21 (stereo unspecified) | > 128 | > 128 | 61 | > 128 | 37
7 | O=[N+]([O-])c1cc2n(n1)CC(OCc1ccc(OCc3ccccc3)cc1)CO2 (stereo unspecified) | 82 | > 128 | 38 | > 128 | 19
8 | O=[N+]([O-])c1cn2c(n1)[S+]([O-])CC(OCc1ccc(OCc3ccccc3)cc1)C2 (stereo unspecified) | 63 | > 128 | 23 | > 128 | 20
9 | O=[N+]([O-])c1cn2c(n1)OCC(OCc1ccc(OCc3ccccc3)cc1)C2 (stereo unspecified) | > 128 |  |  |  | 
10 | O=[N+]([O-])c1cn2c(n1)S(=O)(=O)CC(OCc1ccc(OC(F)(F)F)cc1)C2 (stereo unspecified) | > 128 | > 128 | 89 | 89 (≈ 36.3 µg/mL) | 
11 | O=[N+]([O-])c1cc2n(n1)CC(OCc1ccc(OC(F)(F)F)cc1)CN2 (stereo unspecified) |  | > 128 | 61 | 111 (≈ 39.8 µg/mL) | 
12 | O=[N+]([O-])c1nc2n(n1)C[C@@H](OCc1ccc(OC(F)(F)F)cc1)CO2 | > 128 | > 128 | 84 |  | 
13 | O=[N+]([O-])c1cn2c(n1)CCC(OCc1ccc(OCc3ccccc3)cc1)C2 (stereo unspecified) |  | > 128 | 5 | > 128 | 49
14 | CN1CC(OCc2ccc(OCc3ccccc3)cc2)Cn2nc([N+](=O)[O-])cc21 (stereo unspecified) | > 128 | > 128 | 58 | > 128 | 3
15 | O=[N+]([O-])c1cn2c(n1)CCC(OCc1ccc(OC(F)(F)F)cc1)C2 (stereo unspecified) |  | 126 (≈ 45 µg/mL) |  | > 128 | 75
16 | O=[N+]([O-])c1cc2n(n1)CC(OCc1ccc(OCc3ccccc3)cc1)CN2 (stereo unspecified) |  | > 128 | 55 | > 128 | 41
17 | O=[N+]([O-])c1cn2c(n1)SCC(OCc1ccc(OCc3ccccc3)cc1)C2 (stereo unspecified) | > 128 | 1.1 (≈ 0.437 µg/mL) |  | 11 (≈ 4.37 µg/mL) | 
18 | O=[N+]([O-])c1cn2c(n1)NCC(OCc1ccc(OC(F)(F)F)cc1)C2 (stereo unspecified) |  | > 128 | 63 | > 128 | 64
19 | O=[N+]([O-])c1cn2c(n1)SCC(OCc1ccc(OC(F)(F)F)cc1)C2 (stereo unspecified) | > 128 | 1.1 (≈ 0.413 µg/mL) |  | 13 (≈ 4.88 µg/mL) | 
20 | O=[N+]([O-])c1cc2n(n1)CC(OCc1ccc(OC(F)(F)F)cc1)CO2 (stereo unspecified) | 88 | > 128 | 89 |  | 86

Reference: ChEMBL document CHEMBL1143279, “Synthesis, reduction potentials, and antitubercular activity of ring A/B analogues of the bioreductive drug (6S)-2-nitro-6-{[4-(trifluoromethoxy)benzyl]oxy}-6,7-dihydro-5H-imidazo[2,1-b][1,3]oxazine (PA-824)” (J Med Chem, 2009)
